System: CAIX-positive SK-RC-52 cells
Experiment: Cellular binding, flow cytometry and confocal microscopy on CAIX-positive cells
Format: cell-based, human
Details: fluorescent derivatives, 100 nM, 30 min
Procedure, shortened: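 SK-RC-52 human renal carcinoma cells were grown in RPMI with 10% FCS and 1% antibiotic-antimycotic at 37 °C, 5% CO₂, and split 1:6 with 0.05% trypsin-EDTA. For confocal imaging, cells were seeded at 10^4 per chamber well in RPMI with 10% FBS and 10 mM HEPES, then grown overnight. Fluorescein-labelled test compounds were imaged with DAPI-stained nuclei. Acetazolamide-fluorescein was the positive control and untargeted fluorescein the negative control.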

CC(=O)Nc1nnc(S(N)(=O)=O)s1 [AAZ, acetazolamide]
binding to CAIX on the surface of SK-RC-52 cells: accumulated on the surface

Source: publication PMC10357458 (ACS Omega, 2023)
